Calls of active or inactive are those of the source. The rule behind the calls is not given here.
Tests used:
[1] = Distribution coefficient, logD of compound at pH 7.4 by chromatographic method; format: physicochemical; conditions: octanol/water
Outline: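 Chromatographic retention-time method at pH 7.4, calibrated against six reference drugs (atenolol, metoprolol, labetalol, diltiazem, triphenylene, permethrin) of known logD7.4 (R² = 0.99); mean analyte retention times converted via calibration line. At least two independent measurements per analyte.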

[2] = Plasma protein binding in human at 0.5 mg/ml by HPLC analysis; format: ADME, cell-free; conditions: read-out: PPB (converted)
Outline: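 HSA column (50 × 3 mm, 5 μm), 30 °C; samples 0.5 mg/mL in MeCN/DMSO 9:1, 2 μL injected. 50 mM ammonium acetate pH 7.4 to 30% iPrOH gradient over 5.4 min, held to 18 min; 1.0 mL/min, UV 254 nm. Log retention times calibrated to ten reference drugs' logK (R² = 0.94), converted to %PPB.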

[3] = biological target: Serine/threonine-protein kinase B-raf (Homo sapiens, UniProt P15056, V600E); assay: Inhibition of BRAF V600E mutant (unknown origin) using MEK1 (K97R) as substrate in presence of [gamma-33P]ATP by radiometric assay
[4] = tested on: von Hippel-Lindau disease tumor suppressor/Serine/threonine-protein kinase B-raf (Homo sapiens), P15056+P40337 [V600E]; assay: Protac activity at VHL/BRAF V600E mutant degradation in human SK-MEL-28 cells harboring wild type NRAS assessed as remaining BRAF V600E level at 1 uM incubated for 4 hrs by densitometric analysis; format: cell-based
Outline: (§1)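 SK-MEL-28 melanoma cells (STR-authenticated, mycoplasma-free) in DMEM + 10% FCS, 37°C, 5% CO2; 100,000 cells/well seeded, grown 48 h, then compound-treated as indicated. Lysis in D0.4 buffer (HEPES pH 7.5, 0.4 M KCl, Triton X-100, EDTA) with protease/phosphatase inhibitors. Lysates run on 4-12% Bis-Tris gels and blotted to PVDF. LI-COR imaging; BRAF densitometry normalised to loading control, expressed relative to DMSO.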

[5] = tested on: SK-MEL-28; assay: Inhibition of ERK signalling pathway in human SK-MEL-28 cells harboring BRAF V600E mutant/wild type NRAS assessed as reduction in phosphorylated ERK level at 0.1 to 10 uM incubated for 4 hrs by densitometric analysis; format: cell-based; conditions: dose 0.1-10 µM
Outline: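 SK-MEL-28 melanoma in DMEM/10% FCS, plated 100,000 cells/well, grown 48 h, treated 4 h at indicated doses. Lysates (HEPES pH 7.5, 0.4 M KCl, 0.4% Triton X-100, protease/phosphatase inhibitors) immunoblotted on PVDF, imaged by LI-COR; densitometry normalised to loading control, relative to DMSO; mean of five independent repeats for dose-response.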

[6] = tested on: von Hippel-Lindau disease tumor suppressor/Serine/threonine-protein kinase B-raf (Homo sapiens), P15056+P40337 [V600E]; assay: Protac activity at VHL/BRAF V600E mutant degradation in human SK-MEL-28 cells harboring wild type NRAS assessed as remaining BRAF V600E level at 0.1 to 10 uM incubated for 4 hrs by densitometric analysis; format: cell-based; conditions: dose 0.1-10 µM; outline: as §1
[7] = tested on: SK-N-AS; assay: Effect on ERK signalling pathway in human SK-N-AS harboring wild type BRAF/NRAS […] mutant assessed as BRAF level at 0.1 to 10 uM incubated upto 24 hrs by western blot analysis; format: functional, cell-based; conditions: dose 0.1-10 µM
Outline: (§2)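 SK-N-AS neuroblastoma (NRAS mutant), DMEM/10% FCS, plated 100,000 cells/well, grown 48 h, then treated 4 h at indicated doses or 24 h at 10 μM. Lysed in HEPES pH 7.5/KCl/Triton buffer with protease and phosphatase inhibitors; SDS-PAGE, PVDF transfer, LI-COR imaging; densitometry normalised to loading control, relative to DMSO.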

[8] = tested on: SK-N-AS; assay: Effect on ERK signalling pathway in human SK-N-AS harboring wild type BRAF/NRAS […] mutant assessed as phosphorylated ERK level at 0.1 to 10 uM incubated upto 24 hrs by western blot analysis; format: functional, cell-based; conditions: dose 0.1-10 µM; outline: as §2
[9] = tested on: von Hippel-Lindau disease tumor suppressor/Serine/threonine-protein kinase B-raf (Homo sapiens), P15056+P40337 [V600E]; assay: Protac activity at VHL/BRAF V600E mutant degradation in human SK-MEL-28 cells harboring wild type NRAS assessed as remaining BRAF V600E level at 10 uM incubated for 24 hrs by densitometric analysis; format: cell-based; outline: as §1
[10] = tested on: SK-MEL-28; assay: Anticancer activity against human SK-MEL-28 cells assessed as reduction in cell viability incubated for 120 hrs by CellTiter-Glo luminescent assay; format: functional, cell-based
Outline: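 SK-MEL-28 in DMEM with 10% FCS, 37°C, 5% CO2; seeded 400 cells/well in 384-well plates. T0 CellTiter-Glo reading taken at 24 h on a parallel plate; compounds dispensed acoustically, 5 days incubation, then CellTiter-Glo luminescence. Normalised to DMSO; GI50 by four-parameter log(inhibitor) vs response fit; mean±s.d., n=3.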

Sequence of Serine/threonine-protein kinase B-raf (P15056 2-766 V600E limits assumed): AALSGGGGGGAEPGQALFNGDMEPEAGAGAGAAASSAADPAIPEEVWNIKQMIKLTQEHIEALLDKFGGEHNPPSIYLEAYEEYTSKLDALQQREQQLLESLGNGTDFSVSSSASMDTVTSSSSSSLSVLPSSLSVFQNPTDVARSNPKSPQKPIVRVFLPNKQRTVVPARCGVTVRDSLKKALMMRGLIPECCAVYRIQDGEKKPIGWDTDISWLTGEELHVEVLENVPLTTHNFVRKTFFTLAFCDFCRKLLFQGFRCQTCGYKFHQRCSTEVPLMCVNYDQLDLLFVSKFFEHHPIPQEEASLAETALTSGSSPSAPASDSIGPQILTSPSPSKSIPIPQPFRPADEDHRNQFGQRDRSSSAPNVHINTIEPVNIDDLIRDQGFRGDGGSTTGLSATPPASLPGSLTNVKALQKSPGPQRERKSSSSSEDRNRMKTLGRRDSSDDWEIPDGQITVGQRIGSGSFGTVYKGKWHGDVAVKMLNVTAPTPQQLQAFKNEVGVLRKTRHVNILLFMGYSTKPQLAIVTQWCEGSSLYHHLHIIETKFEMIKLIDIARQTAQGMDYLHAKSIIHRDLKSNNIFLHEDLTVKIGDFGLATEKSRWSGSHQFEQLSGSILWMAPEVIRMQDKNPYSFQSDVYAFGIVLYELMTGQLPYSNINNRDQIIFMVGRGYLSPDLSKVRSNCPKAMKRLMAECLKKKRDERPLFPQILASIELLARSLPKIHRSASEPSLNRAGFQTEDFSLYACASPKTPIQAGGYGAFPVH

SMILES	chromatographic logD [1]	fraction unbound at 0.5 mg/ml [2]	IC50 [3]	Remaining BRAF V600E level [4]	inhibition [5]	Activity [6]	Activity [7]	Activity [8]	Activity [9]	Activity [10]
CCCS(=O)(=O)Nc1ccc(F)c(C(=O)c2c[nH]c3ncc(-c4ccc(C(=O)NCCOCCOCCOCCOc5cc(-c6scnc6C)ccc5CNC(=O)[C@@H]5C[C@@H](O)CN5C(=O)[C@H](C(C)C)N5Cc6ccccc6C5=O)cc4)cc23)c1F	2.5	0.04	3.4 nM	73%	Active					
CCCS(=O)(=O)Nc1ccc(F)c(C(=O)c2c[nH]c3ncc(-c4ccc(C(=O)NCCCCCCOCCCCCOCCCCC(=O)N[C@H](C(=O)N5C[C@H](O)C[C@H]5C(=O)NCc5ccc(-c6scnc6C)cc5)C(C)(C)C)cc4)cc23)c1F	3.7	0.04	48 nM	> 95%	Active					
CCCS(=O)(=O)Nc1ccc(F)c(C(=O)c2c[nH]c3ncc(-c4ccc(C(=O)NCCOCCOCC(=O)N[C@H](C(=O)N5C[C@H](O)C[C@H]5C(=O)NCc5ccc(-c6scnc6C)cc5)C(C)(C)C)cc4)cc23)c1F	2.3	0.05	8.5 nM	> 95%	Active					
CCCS(=O)(=O)Nc1ccc(F)c(C(=O)c2c[nH]c3ncc(-c4ccc(C(=O)NCCOCCOCCOCCCCC(=O)N[C@H](C(=O)N5C[C@H](O)C[C@H]5C(=O)NCc5ccc(-c6scnc6C)cc5)C(C)(C)C)cc4)cc23)c1F	2.4	0.05	0.31 nM	> 95%	Active					
CCCS(=O)(=O)Nc1ccc(F)c(C(=O)c2c[nH]c3ncc(-c4ccc(CNC(=O)CCCCOCCOCCOCCOc5cc(-c6scnc6C)ccc5CNC(=O)[C@@H]5C[C@@H](O)CN5C(=O)[C@H](C(C)C)N5Cc6ccccc6C5=O)cc4)cc23)c1F	2.7	0.04	3.8 nM	77%	Active					
CCCS(=O)(=O)Nc1ccc(F)c(C(=O)c2c[nH]c3ncc(-c4ccc(CNC(=O)CCCCOCCCCOCCCCOc5cc(-c6scnc6C)ccc5CNC(=O)[C@@H]5C[C@@H](O)CN5C(=O)[C@H](C(C)C)N5Cc6ccccc6C5=O)cc4)cc23)c1F	3.6	0.04	10 nM	77%	Active					
CCCS(=O)(=O)Nc1ccc(F)c(C(=O)c2c[nH]c3ncc(-c4ccc(N5CCN(CC(=O)N[C@H](C(=O)N6C[C@H](O)C[C@H]6C(=O)NCc6ccc(-c7scnc7C)cc6)C(C)(C)C)CC5)cc4)cc23)c1F	2.9	0.04		46%		Active	Active	Active		
CCN(C)S(=O)(=O)Nc1ccc(F)c(C(=O)c2c[nH]c3ncc(-c4cnc(N5CCN(CC(=O)N[C@H](C(=O)N6C[C@H](O)C[C@H]6C(=O)N[C@@H](C)c6ccc(-c7scnc7C)cc6)C(C)(C)C)CC5)nc4)cc23)c1F	3.2	0.04		> 95%						
O=C1Nc2ccc(I)cc2C1=Cc1cc(Br)c(O)c(Br)c1 [GW305074X]	2.3									
CCN(C)S(=O)(=O)Nc1ccc(F)c(C(=O)c2c[nH]c3ncc(-c4ccc(N5CCN(CC(=O)N[C@H](C(=O)N6C[C@H](O)C[C@H]6C(=O)NCc6ccc(-c7scnc7C)cc6)C(C)(C)C)CC5)cc4)cc23)c1F	3.2	0.04		52%					Active	Active
